Data published in ChEMBL document CHEMBL1152305, “Synthesis and ribonucleotide reductase inhibitory activity of thiosemicarbazones” (Bioorg Med Chem Lett, 2008).

Test: Inhibition of human recombinant ribonucleotide reductase expressed in BL21 (DE3) bacteria assessed as conversion of [3H]CDP to [3H]dCDP
Summary of the method: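 Recombinant human hRRM1 and hRRM2 subunits (BL21(DE3) expression, Ni(II) affinity purified) preincubated together with compound at room temperature 30 min, 1% v/v DMSO final. Phosphodiesterase dephosphorylation, HPLC radio-flow separation of cytidine/deoxycytidine. IC50 from nonlinear fit versus DMSO control; three tests in duplicate.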

IC50 [µM] | SMILES
> 500 | COc1cc(/C=N/NC(=S)Nc2ccccc2)ccc1O
287 | Oc1ccc(/C=N/NC(=S)Nc2ccc(Cl)cc2)cc1
43.3 | Oc1ccc(/C=N/NC(=S)Nc2ccc(O)cc2)cc1
242 | Oc1ccc(/C=N/NC(=S)Nc2ccccc2)cc1
> 500 | S=C(N/N=C/c1ccco1)Nc1ccc(Cl)cc1
> 500 | COc1cc(/C=N/NC(=S)Nc2ccc(Cl)cc2)ccc1O
> 500 | Oc1ccccc1/C=N/NC(=S)Nc1ccc(Cl)cc1
36.5 | Cc1ccccc1NC(=S)N/N=C/c1ccc(O)cc1
46.8 | Oc1ccc(/C=N/NC(=S)Nc2ccccc2Cl)cc1
30.4 | Cc1cccc(NC(=S)N/N=C/c2ccc(O)cc2)c1
39.3 | O=[N+]([O-])c1ccccc1NC(=S)N/N=C/c1ccc(O)cc1
45.1 | O=[N+]([O-])c1ccc(NC(=S)N/N=C/c2ccc(O)cc2)cc1
29.3 | Oc1ccc(/C=N/NC(=S)Nc2cccc(Cl)c2)cc1
> 500 | Oc1ccccc1/C=N/NC(=S)Nc1ccccc1
29.3 | Oc1ccc(/C=N/NC(=S)Nc2ccccc2O)cc1
28.6 | Oc1ccc(/C=N/NC(=S)Nc2cccc(O)c2)cc1
> 500 | S=C(N/N=C/c1cccs1)Nc1ccc(Cl)cc1
14.2 | Cc1ccc(NC(=S)N/N=C/c2ccc(O)cc2)cc1
41.6 | COc1ccccc1NC(=S)N/N=C/c1ccc(O)cc1
148 | NC(=O)NO [HYDROXYUREA]
2.25 | NC(=S)N/N=C/c1ncccc1N [TRIAPINE]
